Reference: ChEMBL document CHEMBL3259728, “Design, synthesis and biological evaluation of some novel substituted quinazolines as antitumor agents” (2014)

Key:
Assay type in all cases: functional
[1] = Growth inhibition of human BT549 cells at 10 uM after 48 hrs by SRB assay; details: BT-549, 48 h, read-out: GI
Procedure, shortened: (§1)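 NCI primary one-dose screen. A single concentration of 10^-5 M was added to the cell culture, followed by 48 h incubation and an SRB protein-dye endpoint read spectrophotometrically. Results are growth percentage relative to untreated control cells, reported as % growth inhibition.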

MDA-MB-231 = assay: Growth inhibition of human MDA-MB-231 cells at 10 uM after 48 hrs by SRB assay; details: MDA-MB-231, 48 h, read-out: GI
Procedure, shortened: (§2)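 NCI-60 primary one-dose screen run at the US NCI, with human tumour lines from nine cancer types. Compound added once at 10^-5 M, followed by 48 h incubation. End point was sulforhodamine B protein staining read spectrophotometrically. Result given as percent growth of treated cells against untreated controls, reported as % growth inhibition.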

DU-145 = assay: Growth inhibition of human DU145 cells at 10 uM after 48 hrs by SRB assay; details: DU-145, 48 h, read-out: GI; procedure, shortened: as §2
PC-3 = assay: Growth inhibition of human PC3 cells at 10 uM after 48 hrs by SRB assay; details: PC-3, 48 h, read-out: GI; procedure, shortened: as §2
[2] = Growth inhibition of human UO31 cells at 10 uM after 48 hrs by SRB assay; details: UO-31, 48 h, read-out: GI; procedure, shortened: as §2
TK-10 = assay: Growth inhibition of human TK10 cells at 10 uM after 48 hrs by SRB assay; details: TK-10, 48 h, read-out: GI; procedure, shortened: as §2
SN12C = assay: Growth inhibition of human SN12C cells at 10 uM after 48 hrs by SRB assay; details: read-out: GI; procedure, shortened: as §2
786-0 = assay: Growth inhibition of human 786-0 cells at 10 uM after 48 hrs by SRB assay; details: 786-0, 48 h, read-out: GI; procedure, shortened: as §1
SK-OV-3 = assay: Growth inhibition of human SKOV3 cells at 10 uM after 48 hrs by SRB assay; details: SK-OV-3, 48 h, read-out: GI; procedure, shortened: as §2
[3] = Growth inhibition of human NCI-ADR-RES cells at 10 uM after 48 hrs by SRB assay; details: read-out: GI; procedure, shortened: as §2
[4] = Growth inhibition of human OVCAR5 cells at 10 uM after 48 hrs by SRB assay; details: OVCAR-5, 48 h, read-out: GI; procedure, shortened: as §2
[5] = Growth inhibition of human OVCAR3 cells at 10 uM after 48 hrs by SRB assay; details: OVCAR-3, 48 h, read-out: GI; procedure, shortened: as §2
IGROV-1 = assay: Growth inhibition of human IGROV1 cells at 10 uM after 48 hrs by SRB assay; details: IGROV-1, 48 h, read-out: GI; procedure, shortened: as §2
[6] = Growth inhibition of human UACC62 cells at 10 uM after 48 hrs by SRB assay; details: UACC-62, 48 h, read-out: GI; procedure, shortened: as §2
SK-MEL-5 = assay: Growth inhibition of human SK-MEL-5 cells at 10 uM after 48 hrs by SRB assay; details: SK-MEL-5, 48 h, read-out: GI; procedure, shortened: as §2
SK-MEL-2 = assay: Growth inhibition of human SK-MEL-2 cells at 10 uM after 48 hrs by SRB assay; details: SK-MEL-2, 48 h, read-out: GI; procedure, shortened: as §2
MDA-MB-435 = assay: Growth inhibition of human MDA-MB-435 cells at 10 uM after 48 hrs by SRB assay; details: MDA-MB-435, 48 h, read-out: GI; procedure, shortened: as §2
M14 = assay: Growth inhibition of human M14 cells at 10 uM after 48 hrs by SRB assay; details: M14, 48 h, read-out: GI; procedure, shortened: as §2
Malme-3M = assay: Growth inhibition of human MALME-3M cells at 10 uM after 48 hrs by SRB assay; details: read-out: GI; procedure, shortened: as §2
[7] = Growth inhibition of human LOXIMVI cells at 10 uM after 48 hrs by SRB assay; details: LOX IMVI, read-out: GI; procedure, shortened: as §2
U-251 = assay: Growth inhibition of human U251 cells at 10 uM after 48 hrs by SRB assay; details: U-251, 48 h, read-out: GI; procedure, shortened: as §2
SNB-19 = assay: Growth inhibition of human SNB19 cells at 10 uM after 48 hrs by SRB assay; details: SNB-19, 48 h, read-out: GI; procedure, shortened: as §2
[8] = Growth inhibition of human SF539 cells at 10 uM after 48 hrs by SRB assay; details: SF-539, 48 h, read-out: GI; procedure, shortened: as §2
SW-620 = assay: Growth inhibition of human SW620 cells at 10 uM after 48 hrs by SRB assay; details: SW-620, 48 h, read-out: GI; procedure, shortened: as §2
[9] = Growth inhibition of human HCT15 cells at 10 uM after 48 hrs by SRB assay; details: HCT-15, 48 h, read-out: GI; procedure, shortened: as §2
HCT-116 = assay: Growth inhibition of human HCT116 cells at 10 uM after 48 hrs by SRB assay; details: HCT-116, 48 h, read-out: GI; procedure, shortened: as §2
[10] = Growth inhibition of human HCC2998 cells at 10 uM after 48 hrs by SRB assay; details: HCC 2998, 48 h, read-out: GI; procedure, shortened: as §2
COLO 205 = assay: Growth inhibition of human COLO205 cells at 10 uM after 48 hrs by SRB assay; details: COLO 205, 48 h, read-out: GI; procedure, shortened: as §1
NCI-H522 = assay: Growth inhibition of human NCI-H522 cells at 10 uM after 48 hrs by SRB assay; details: NCI-H522, 48 h, read-out: GI; procedure, shortened: as §2
NCI-H460 = assay: Growth inhibition of human NCI-H460 cells at 10 uM after 48 hrs by SRB assay; details: NCI-H460, 48 h, read-out: GI; procedure, shortened: as §2
NCI-H322M = assay: Growth inhibition of human NCI-H322M cells at 10 uM after 48 hrs by SRB assay; details: read-out: GI; procedure, shortened: as §2
[11] = Growth inhibition of human HOP92 cells at 10 uM after 48 hrs by SRB assay; details: HOP-92, 48 h, read-out: GI; procedure, shortened: as §2
NCI-H226 = assay: Growth inhibition of human NCI-H226 cells at 10 uM after 48 hrs by SRB assay; details: NCI-H226, 48 h, read-out: GI; procedure, shortened: as §2
HOP-62 = assay: Growth inhibition of human HOP62 cells at 10 uM after 48 hrs by SRB assay; details: HOP-62, 48 h, read-out: GI; procedure, shortened: as §2
[12] = Growth inhibition of human EKVX cells at 10 uM after 48 hrs by SRB assay; details: read-out: GI; procedure, shortened: as §2
SR = assay: Growth inhibition of human SR cells at 10 uM after 48 hrs by SRB assay; details: read-out: GI; procedure, shortened: as §2
K562 = assay: Growth inhibition of human K562 cells at 10 uM after 48 hrs by SRB assay; details: K562, 48 h, read-out: GI; procedure, shortened: as §2
CCRF-CEM = assay: Growth inhibition of human CCRF-CEM cells at 10 uM after 48 hrs by SRB assay; details: read-out: GI; procedure, shortened: as §1
[13] = Growth inhibition of human OVCAR8 cells at 10 uM after 48 hrs by SRB assay; details: OVCAR-8, 48 h, read-out: GI; procedure, shortened: as §2

| SMILES | inhibition of growth at 10 µM [1] [%] | inhibition of growth at 10 µM (MDA-MB-231) [%] | inhibition of growth at 10 µM (DU-145) [%] | inhibition of growth at 10 µM (PC-3) [%] | inhibition of growth at 10 µM [2] [%] | inhibition of growth at 10 µM (TK-10) [%] | inhibition of growth at 10 µM (SN12C) [%] | inhibition of growth at 10 µM (786-0) [%] | inhibition of growth at 10 µM (SK-OV-3) [%] | inhibition of growth at 10 µM [3] [%] | inhibition of growth at 10 µM [4] [%] | inhibition of growth at 10 µM [5] [%] | inhibition of growth at 10 µM (IGROV-1) [%] | inhibition of growth at 10 µM [6] [%] | inhibition of growth at 10 µM (SK-MEL-5) [%] | inhibition of growth at 10 µM (SK-MEL-2) [%] | inhibition of growth at 10 µM (MDA-MB-435) [%] | inhibition of growth at 10 µM (M14) [%] | inhibition of growth at 10 µM (Malme-3M) [%] | inhibition of growth at 10 µM [7] [%] | other results |
| --- | --- | --- | --- | --- | --- | --- | --- | --- | --- | --- | --- | --- | --- | --- | --- | --- | --- | --- | --- | --- | --- |
| Cc1ccc(C(=O)Nc2ccc(Cl)cc2C(=O)Nc2ccccn2)cc1 | < 10 | < 10 | 11 | 23 | 13 | < 10 | < 10 | < 10 | < 10 | < 10 | < 10 | 12 | 14 | 16 | 39 | < 10 | 19 | < 10 | < 10 | < 10 | inhibition of growth at 10 µM (U-251): < 10%; inhibition of growth at 10 µM (SNB-19): < 10%; inhibition of growth at 10 µM [8]: 22%; inhibition of growth at 10 µM (SW-620): < 10%; inhibition of growth at 10 µM [9]: 14%; inhibition of growth at 10 µM (HCT-116): < 10%; inhibition of growth at 10 µM [10]: < 10%; inhibition of growth at 10 µM (COLO 205): < 10%; inhibition of growth at 10 µM (NCI-H522): 22%; inhibition of growth at 10 µM (NCI-H460): < 10%; inhibition of growth at 10 µM (NCI-H322M): < 10%; inhibition of growth at 10 µM [11]: < 10%; inhibition of growth at 10 µM (NCI-H226): < 10%; inhibition of growth at 10 µM (HOP-62): < 10%; inhibition of growth at 10 µM [12]: 12%; inhibition of growth at 10 µM (SR): < 10%; inhibition of growth at 10 µM (K562): 35%; inhibition of growth at 10 µM (CCRF-CEM): 29%; inhibition of growth at 10 µM [13]: < 10% |
| Cc1ccc(-c2nc3ccc(Cl)cc3c3nnc(S)n23)cc1 | < 10 | 16 | < 10 | < 10 | < 10 | 19 | < 10 | < 10 | < 10 | < 10 | < 10 | < 10 | < 10 | < 10 | 12 | < 10 | < 10 | < 10 | < 10 | < 10 | inhibition of growth at 10 µM (U-251): < 10%; inhibition of growth at 10 µM (SNB-19): < 10%; inhibition of growth at 10 µM [8]: < 10%; inhibition of growth at 10 µM (SW-620): < 10%; inhibition of growth at 10 µM [9]: < 10%; inhibition of growth at 10 µM (HCT-116): < 10%; inhibition of growth at 10 µM [10]: < 10%; inhibition of growth at 10 µM (COLO 205): < 10%; inhibition of growth at 10 µM (NCI-H522): < 10%; inhibition of growth at 10 µM (NCI-H460): < 10%; inhibition of growth at 10 µM (NCI-H322M): < 10%; inhibition of growth at 10 µM [11]: < 10%; inhibition of growth at 10 µM (NCI-H226): 27%; inhibition of growth at 10 µM (HOP-62): < 10%; inhibition of growth at 10 µM [12]: 11%; inhibition of growth at 10 µM (SR): < 10%; inhibition of growth at 10 µM (K562): 11%; inhibition of growth at 10 µM (CCRF-CEM): 12%; inhibition of growth at 10 µM [13]: < 10% |
